Reference: ChEMBL document CHEMBL3616366, “Design, synthesis and biological activity of new amides derived from 3-methyl-3-phenyl-2,5-dioxo-pyrrolidin-1-yl-acetic acid” (Eur J Med Chem, 2015)
The source made the active and inactive calls.

Experiments:
[1] = system: Mus musculus; assay: Anticonvulsant activity in albino CD-1 mouse assessed as protection against subcutaneous pentylenetetrazole-induced seizure at 30 to 300 mg/kg, ip measured after 2.0 hrs; format: functional
Outline: (§1)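 Male CD-1 mice given compound i.p. (0.5% methylcellulose suspension) at 30, 100, 300 mg/kg, four per group; pentylenetetrazole 85 mg/kg s.c. at 0.5 or 2 h. Absence of clonic convulsions (≥5 s) over 30 min observation counts as protection. Minimum active dose reported.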

[2] = system: Mus musculus; assay: Neurotoxicity in albino CD-1 mouse assessed as motor impairment at 30 to 300 mg/kg mg/kg, ip measured after 0.5 hrs by rotarod test; format: toxicity, organism-based; conditions: in vivo
Outline: (§2)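 Rotarod in male CD-1 mice at 0.5 and 2 h after i.p. 30, 100 or 300 mg/kg (methylcellulose suspension); motor impairment = inability to keep balance on rod turning at 10 rpm for at least 1 min. Minimum neurotoxic dose reported.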

[3] = system: Mus musculus; assay: Anticonvulsant activity in albino CD-1 mouse assessed as protection against maximal electroshock-induced seizure at 30 to 300 mg/kg, ip measured after 2.0 hrs; format: functional; conditions: for minimal effective dose: CD-1, ip, read-out: MED
Outline: (§3)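 Male CD-1 mice (16–26 g), compound suspended in 0.5% methylcellulose/water, i.p. at 30, 100, 300 mg/kg; four mice per group, each used once. Electroconvulsion by electrical stimulus 0.2 s at 50 Hz; protection scored at 0.5 and 2 h. Value is minimum dose showing activity.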

[4] = system: Mus musculus; assay: Neurotoxicity in albino CD-1 mouse assessed as mouse mortality at 300 mg/kg mg/kg, ip measured after 0.5 hrs; format: toxicity, organism-based; conditions: in vivo
Outline: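 Male albino CD-1 mice (16–26 g), four per group, each used once. Compounds were suspended in 0.5% methylcellulose/water and injected i.p. at 30, 100 and 300 mg/kg. Acute motor impairment was scored by rotarod at 0.5 and 2 h: inability to stay on a rod turning at 10 rpm for at least 1 min.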

[5] = system: Mus musculus; assay: Neurotoxicity in albino CD-1 mouse assessed as motor impairment at 30 to 300 mg/kg mg/kg, ip measured after 2 hrs by rotarod test; format: toxicity, organism-based; conditions: in vivo; outline: as §2
[6] = system: Mus musculus; assay: Anticonvulsant activity in albino CD-1 mouse assessed as protection against maximal electroshock-induced seizure at 30 to 300 mg/kg, ip measured after 0.5 hrs; format: functional; conditions: for minimal effective dose: CD-1, ip, read-out: MED; outline: as §3
[7] = system: Mus musculus; assay: Anticonvulsant activity in albino CD-1 mouse assessed as protection against subcutaneous pentylenetetrazole-induced seizure at 30 to 300 mg/kg, ip measured after 0.5 hrs; format: functional; conditions: for minimal effective dose: CD-1, 0.5 h, read-out: MED; outline: as §1
[8] = Protective index, ratio of TD50 for neurotoxicity in ip dosed albino CD-1 mouse to ED50 for anticonvulsant activity in ip dosed subcutaneous pentylenetetrazole-induced seizure albino CD-1 mouse model; format: toxicity, organism-based; conditions: in vivo, read-out: Ratio TD50/ED50
Outline: (§4)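 Protective index computed as TD50 (rotarod) divided by ED50 (MES or scPTZ), both from probit analysis on groups of six i.p.-dosed mice.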

[9] = system: Mus musculus; assay: Antinociceptive activity in albino CD-1 mouse assessed as reduction in licking and biting time during phase 1 at 114.68 mg/kg, ip administered 30 mins prior to formalin challenge relative to control; format: functional; design: scale not given: the % may be the effect or the level left
[10] = system: Mus musculus; assay: Antinociceptive activity in albino CD-1 mouse assessed as reduction in licking and biting time during phase 2 at 114.68 mg/kg, ip administered 30 mins prior to formalin challenge measured between 15.0 to 30.0 mins relative to control; format: functional; design: scale not given: the % may be the effect or the level left
[11] = system: Mus musculus; assay: Anticonvulsant activity in ip dosed albino CD-1 mouse assessed as protection against subcutaneous pentylenetetrazole-induced seizure measured as time to peak effect; format: functional
Outline: (§5)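 Quantitative work at time of peak effect previously estimated in screening; groups of six mice given various i.p. doses until ≥3 points within 10–90% seizure protection (MES or scPTZ) or minimal motor impairment on rotarod (10 rpm, failure to hold ≥1 min).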

[12] = system: Mus musculus; assay: Anticonvulsant activity in ip dosed albino CD-1 mouse assessed as protection against subcutaneous pentylenetetrazole-induced seizure; format: functional; outline: as §5
[13] = system: Mus musculus; assay: Antinociceptive activity in albino CD-1 mouse assessed as reduction in licking and biting time during phase 2 at 114.68 mg/kg, ip administered 30 mins prior to formalin challenge measured between 15.0 to 20.0 mins relative to control; format: functional; design: scale not given: the % may be the effect or the level left
[14] = Protective index, ratio of TD50 for neurotoxicity in ip dosed albino CD-1 mouse to ED50 for anticonvulsant activity in ip dosed maximal electoshock-induced seizure albino CD-1 mouse model; format: toxicity, organism-based; conditions: in vivo, read-out: Ratio TD50/ED50; outline: as §4
[15] = system: Mus musculus; assay: Neurotoxicity in albino CD-1 mouse assessed as motor performance by measuring time spent in chimney at 114.68 mg/kg, ip administered 30 mins prior to chimney test (reference value: 6.29 +/- 2.48 sec); format: toxicity, organism-based; conditions: in vivo
[16] = system: Mus musculus; assay: Anticonvulsant activity in ip dosed albino CD-1 mouse assessed as protection against maximal electroshock-induced seizure measured as time to peak effect; format: functional; outline: as §5
[17] = Neurotoxicity in ip dosed albino CD-1 mouse assessed as motor impairment by rotarod test; format: toxicity, organism-based; conditions: in vivo; outline: as §5
[18] = system: Mus musculus; assay: Antinociceptive activity in albino CD-1 mouse assessed as reduction in licking and biting time during phase 2 at 114.68 mg/kg, ip administered 30 mins prior to formalin challenge measured between 25.0 to 30.0 mins relative to control; format: functional; design: scale not given: the % may be the effect or the level left
[19] = species: Rattus norvegicus; assay: Displacement of [3H]BTX from voltage-sensitive sodium channel site2 in rat cerebral cortex at 100 uM measured after 60.0 mins by scintillation counting; format: tissue-based
[20] = system: Mus musculus; assay: Anticonvulsant activity in ip dosed albino CD-1 mouse assessed as protection against maximal electroshock-induced seizure; format: functional; conditions: CD-1, ip; outline: as §5
[21] = system: Salmonella typhimurium; assay: Mutagenic activity in Salmonella typhimurium TA100 assessed as mutagenicity index at 40 ng/ml by Ames test; format: toxicity, organism-based; conditions: salmonella enterica subsp. enterica serovar typhimurium
Outline: (§6)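 Ames TA100 liquid pre-incubation (minimal medium, 37 °C) and V. harveyi assay (BOSS medium, 30 °C); test at 40 ng/ml, triplicate. Mutagenic index = induced revertants / spontaneous revertants (DMSO control); M.I. ≥2 considered mutagenic.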

[22] = system: Vibrio harveyi; assay: Mutagenic activity in Vibrio harveyi BB7 assessed as mutagenicity index at 40 ng/ml; format: organism-based; conditions: in vivo; outline: as §6
[23] = system: Vibrio harveyi; assay: Mutagenic activity in Vibrio harveyi BB7XM assessed as mutagenicity index at 40 ng/ml; format: organism-based; conditions: in vivo; outline: as §6
[24] = system: Vibrio harveyi; assay: Antimutagenic activity in Vibrio harveyi BB7XM assessed as inhibition of nitroquinoline-N-oxide-induced revertant colonies; format: functional
Outline: (§7)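 Revertants induced by 4-nitroquinoline-N-oxide (final 40 ng/ml) with versus without test compound; TA100 at 37 °C, V. harveyi strains at 30 °C in BOSS medium. Three independent repetitions; inhibition % = 100 − (R1/R2 × 100); 25–40% moderate, ≥40% strong.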

[25] = system: Vibrio harveyi; assay: Antimutagenic activity in Vibrio harveyi BB7 assessed as inhibition of nitroquinoline-N-oxide-induced revertant colonies; format: functional; outline: as §7
[26] = system: Salmonella typhimurium; assay: Antimutagenic activity in Salmonella typhimurium TA100 assessed as inhibition of nitroquinoline-N-oxide-induced revertant colonies by Ames test; format: functional, Salmonella enterica subsp. enterica serovar Typhimurium; outline: as §7
[27] = system: Mus musculus; assay: Antinociceptive activity in albino CD-1 mouse assessed as reduction in licking and biting time during phase 2 at 104.11 mg/kg, ip administered 2.0 hrs prior to formalin challenge measured between 15.0 to 20.0 mins relative to control; format: functional; design: scale not given: the % may be the effect or the level left
[28] = system: Mus musculus; assay: Antinociceptive activity in albino CD-1 mouse assessed as reduction in licking and biting time during phase 2 at 104.11 mg/kg, ip administered 2.0 hrs prior to formalin challenge measured between 20.0 to 25.0 mins relative to control; format: functional; design: scale not given: the % may be the effect or the level left
[29] = system: Mus musculus; assay: Neurotoxicity in albino CD-1 mouse assessed as motor performance by measuring time spent in chimney at 104.11 mg/kg, ip administered 2.0 hrs prior to chimney test (reference value: 6.29 +/- 2.48 sec); format: toxicity, organism-based; conditions: in vivo
[30] = system: Mus musculus; assay: Anticonvulsant activity in ip dosed albino CD-1 mouse assessed as protection against 6 Hz current-induced seizure measured after 2.0 hrs; format: functional; conditions: CD-1, ip, read-out: MED
Outline: (§8)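 6-Hz psychomotor test: corneal stimulation 32 mA, 0.2 ms monopolar rectangular pulses at 6 Hz for 3 s, mice restrained then released to observation cage. Protected if normal exploratory behaviour resumes within 10 s. Doses 30, 100, 300 mg/kg i.p.; read at 0.5 and 2 h; minimum active dose.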

[31] = system: Mus musculus; assay: Antinociceptive activity in albino CD-1 mouse assessed as reduction in licking and biting time during phase 1 at 104.11 mg/kg, ip administered 2.0 hrs prior to formalin challenge relative to control; format: functional; design: scale not given: the % may be the effect or the level left
[32] = system: Mus musculus; assay: Antinociceptive activity in albino CD-1 mouse assessed as reduction in licking and biting time during phase 2 at 104.11 mg/kg, ip administered 2.0 hrs prior to formalin challenge measured between 15.0 to 30.0 mins relative to control; format: functional; design: scale not given: the % may be the effect or the level left
[33] = system: Mus musculus; assay: Anticonvulsant activity in ip dosed albino CD-1 mouse assessed as protection against 6 Hz current-induced seizure measured after 0.5 hrs; format: functional; conditions: CD-1, ip, read-out: MED; outline: as §8

Compound	MED [1]	MTC [2]	MED [3]	MTC [5]	MED [6]	MED [7]	selectivity ratio [8]	Time [11] [h]	ED50 [12] [mg/kg]	selectivity ratio [14]	Time [16] [h]	TD50 [17] [mg/kg]	minimal effective dose [6] [mg/kg]	minimal effective dose [7] [mg/kg]	ED50 [20] [mg/kg]	Activity_index [21]	Activity_index [22]	Activity_index [23]	inhibition (INH) [24] [%]	minimal effective dose [3] [mg/kg]	also measured
CC1(c2ccccc2)CC(=O)N(CC(=O)N2CCN(C3CCCCC3)CC2)C1=O (stereo not drawn)	inactive	300 mg/kg	inactive	Non-toxic	inactive	inactive															Activity [4]: Toxic
CC1(c2ccccc2)CC(=O)N(CC(=O)N2CCN(c3ccccc3F)CC2)C1=O (stereo not drawn)		300 mg/kg	inactive	300 mg/kg			3.11	0.5	97.1	2.64	0.5	302	100	100	115						Activity [9]: 73.3%; Activity [10]: 87.1%; Activity [13]: 98%; minimal effective dose ([1]; CD-1, 2 h, read-out: MED): 300 mg/kg; Time [15]: 6.5 s; Activity [18]: 81%; inhibition [19]: 56.1%
CC1(c2ccccc2)CC(=O)N(CC(=O)N2CCN(c3ccc(Cl)c(Cl)c3)CC2)C1=O (stereo not drawn)	inactive	Non-toxic		Non-toxic	inactive	inactive										0.3	1.2	0.7	63	300	inhibition (INH) [25]: 47%; inhibition (INH) [26]: 36%
CC1(c2ccccc2)CC(=O)N(CC(=O)N2CCC(Cc3ccccc3)CC2)C1=O (stereo not drawn)	inactive	Non-toxic		Non-toxic	inactive		> 8.33	0.5	60		0.5	> 500		100		0.5	1.5	1.6	26	300	inhibition (INH) [25]: 22%; inhibition (INH) [26]: 5%
CC1(c2ccccc2)CC(=O)N(CC(=O)N2CCN(c3ccc(F)cc3)CC2)C1=O (stereo not drawn)	inactive	300 mg/kg		300 mg/kg		inactive		2		2.37	2	248	100		104					100	Activity [27]: 95%; Activity [28]: 95%; Time [29]: 6.14 s; minimal effective dose [30]: 300 mg/kg; Activity [31]: 60%; Activity [32]: 82.3%; minimal effective dose [33]: 300 mg/kg
